Measured values published in ChEMBL document CHEMBL1140655, “Design and synthesis of hepatoselective, pyrrole-based HMG-CoA reductase inhibitors” (Bioorg Med Chem Lett, 2007).
Activity calls are given as the source filed them. The calls are words filed in the database; no cut-off is given here.

Tests used:
[1] = system: Hepatocyte; experiment: Inhibition of cholesterol synthesis in rat hepatocyte; format: functional, cell-based
[2] = Inhibition of cholesterol synthesis in rat myocyte; format: functional, cell-based; details: Ventricular myocyte
[3] = system: Mus musculus; experiment: Inhibition of acute cholesterol synthesis in mouse at 1 mg/kg; format: functional; details: for inhibition in vivo at 1 mg/kg: read-out: Inhibition
[4] = target: T1, 3-hydroxy-3-methylglutaryl-coenzyme A reductase (Homo sapiens, UniProt P04035); experiment: Inhibition of HMG-CoA reductase
T1 sequence (P04035 whole entry): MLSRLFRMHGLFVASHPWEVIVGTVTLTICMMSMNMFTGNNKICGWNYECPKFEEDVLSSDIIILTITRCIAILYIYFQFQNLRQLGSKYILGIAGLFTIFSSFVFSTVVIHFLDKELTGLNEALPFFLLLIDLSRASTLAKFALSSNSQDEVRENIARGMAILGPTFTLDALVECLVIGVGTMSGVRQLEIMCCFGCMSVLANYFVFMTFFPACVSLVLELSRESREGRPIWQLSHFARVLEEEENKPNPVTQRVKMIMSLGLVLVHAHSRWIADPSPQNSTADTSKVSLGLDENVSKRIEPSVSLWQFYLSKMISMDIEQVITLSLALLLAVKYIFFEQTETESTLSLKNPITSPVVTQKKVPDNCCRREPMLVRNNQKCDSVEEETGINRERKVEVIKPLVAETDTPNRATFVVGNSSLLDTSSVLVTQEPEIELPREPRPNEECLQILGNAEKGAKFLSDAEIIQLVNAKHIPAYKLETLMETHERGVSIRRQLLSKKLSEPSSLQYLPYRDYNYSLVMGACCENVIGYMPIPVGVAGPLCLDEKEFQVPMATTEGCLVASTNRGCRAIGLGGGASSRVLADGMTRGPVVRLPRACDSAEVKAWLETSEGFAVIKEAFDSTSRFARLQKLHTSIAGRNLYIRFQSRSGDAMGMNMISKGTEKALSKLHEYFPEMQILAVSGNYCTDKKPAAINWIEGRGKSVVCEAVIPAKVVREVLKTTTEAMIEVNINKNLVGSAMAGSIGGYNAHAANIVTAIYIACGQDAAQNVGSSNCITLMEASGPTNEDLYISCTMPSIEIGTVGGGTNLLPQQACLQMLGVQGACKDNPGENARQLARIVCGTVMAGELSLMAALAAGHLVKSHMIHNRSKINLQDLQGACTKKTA

[5] = Reduction in LDL cholesterol on cholestyramine-primed hamster serum at 10 mg/kg, po after 7 days; format: functional; parameters: scale not given: the % may be the effect or the level left
Outline: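 Cholestyramine-primed hamsters were dosed orally at 10 mg/kg once daily for 7 days. At the end of treatment, serum LDL-C was measured and percent reduction calculated against an untreated control group.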

[6] = Reduction in LDL cholesterol on cholestyramine-primed orally dosed hamster plasma after 7 days; format: functional; details: Cricetulus griseus, po, 168 h
Outline: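 Cholestyramine-primed hamsters were dosed orally once daily for 7 days at 0.1, 0.5, 1, 5, 10 or 50 mg/kg (separate groups, n = 10 each). Animals were sacrificed 2 h after the final dose and plasma LDL measured. Results are mean ± SEM percent change from control, with ED50 derived from the dose–response.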

IC50 [2] [nM]	IC50 [4] [nM]	SMILES	IC50 [1] [nM]	inhibition in vivo at 1 mg/kg [3] [%]	inhibition [3]	Activity [5] [%]	ED50 [6] [mg/kg]
145		CC(C)n1c(CC[C@@H](O)C[C@@H](O)CC(=O)O)c(-c2ccc(F)cc2)c(-c2ccc(F)cc2)c1C(=O)Nc1ccccc1	0.4	75			
626	0.4	CC(C)n1c(CC[C@@H](O)C[C@@H](O)CC(=O)O)c(-c2ccc(F)cc2)c(-c2ccccc2)c1C(=O)Nc1ccc(O)cc1	0.5	48			
12600	0.3	CC(C)n1c(CC[C@@H](O)C[C@@H](O)CC(=O)O)c(-c2ccc(F)cc2)c(-c2ccccc2)c1C(=O)Nc1ccc(C(=O)O)cc1	0.1		inactive		
3100	1.2	CC(C)n1c(CC[C@@H](O)C[C@@H](O)CC(=O)O)c(-c2ccc(F)cc2)c(-c2ccccc2)c1C(=O)NCc1cccc(C(N)=O)c1	0.1	22			
1790	2.9	CC(C)n1c(CC[C@@H](O)C[C@@H](O)CC(=O)O)c(-c2ccc(F)cc2)c(-c2ccccc2)c1C(=O)Nc1ccc(S(N)(=O)=O)cc1	0.3	32			
524	0.7	CC(C)n1c(CC[C@@H](O)C[C@@H](O)CC(=O)O)c(-c2ccc(F)cc2)c(-c2ccc(F)cc2)c1C(=O)Nc1cccc(O)c1	1.2	22			
549	0.3	CC(C)n1c(CC[C@@H](O)C[C@@H](O)CC(=O)O)c(-c2ccc(F)cc2)c(-c2ccc(F)cc2)c1C(=O)Nc1cccc(C(=O)N(C)C)c1	0.2	20			
1110	1.4	CC(C)n1c(CC[C@@H](O)C[C@@H](O)CC(=O)O)c(-c2ccc(F)cc2)c(-c2ccccc2)c1C(=O)Nc1ccc(C(=O)N(C)C)cc1	0.7	10			
229	1.8	CC(C)n1c(CC[C@@H](O)C[C@@H](O)CC(=O)O)c(-c2ccc(F)cc2)c(-c2ccccc2)c1C(=O)Nc1ccccc1	1	57			
684	0.3	CC(C)n1c(CC[C@@H](O)C[C@@H](O)CC(=O)O)c(-c2ccc(F)cc2)c(-c2ccccc2)c1C(=O)Nc1ccc(C(N)=O)cc1	0.1	45			
130	1.8	COc1cccc(CNC(=O)c2c(-c3ccccc3)c(-c3ccc(F)cc3)c(CC[C@@H](O)C[C@@H](O)CC(=O)O)n2C(C)C)c1	0.1				
7920	2.2	CC(C)n1c(CC[C@@H](O)C[C@@H](O)CC(=O)O)c(-c2ccc(F)cc2)c(-c2ccccc2)c1C(=O)NCc1ccc(C(=O)O)cc1	0.1	7			
50	6.6	COc1cccc(NC(=O)c2c(-c3ccc(F)cc3)c(-c3ccc(F)cc3)c(CC[C@@H](O)C[C@@H](O)CC(=O)O)n2C(C)C)c1	0.3	54			

More lines, now with the values behind:

SMILES	IC50 [2] [nM]	IC50 [4] [nM]	IC50 [1] [nM]	inhibition in vivo at 1 mg/kg [3] [%]	inhibition [3]	Activity [5] [%]	ED50 [6] [mg/kg]
COCc1ccc(CNC(=O)c2c(-c3ccccc3)c(-c3ccc(F)cc3)c(CC[C@@H](O)C[C@@H](O)CC(=O)O)n2C(C)C)cc1	211	0.7	1.5				
CC(C)n1c(CC[C@@H](O)C[C@@H](O)CC(=O)O)c(-c2ccc(F)cc2)c(-c2ccccc2)c1C(=O)N(C)C	1580	20	0.9	85			
CC(C)n1c(CC[C@@H](O)C[C@@H](O)CC(=O)O)c(-c2ccc(F)cc2)c(-c2ccccc2)c1C(=O)NCc1ccccc1	44	0.8	0.3	46			
Cc1cc(CNC(=O)c2c(-c3ccccc3)c(-c3ccc(F)cc3)c(CC[C@@H](O)C[C@@H](O)CC(=O)O)n2C(C)C)nn1C	3230	0.6	0.9	19			
CC(C)n1c(CC[C@@H](O)C[C@@H](O)CC(=O)O)c(-c2ccc(F)cc2)c(-c2ccccc2)c1C(=O)NCc1ccc(C(=O)N(C)C)cc1	6520	1.2	4.9	38			
CC(C)n1c(CC[C@@H](O)C[C@@H](O)CC(=O)[O-])c(-c2ccc(F)cc2)c(-c2ccccc2)c1C(=O)NC1CC1.[Na+]	2780	3.8	2	70		-24	
CCNC(=O)c1c(-c2ccccc2)c(-c2ccc(F)cc2)c(CC[C@@H](O)C[C@@H](O)CC(=O)[O-])n1C(C)C.[Na+]	2270	12	0.7	76		-24	3
COc1ccc(CNC(=O)c2c(-c3ccccc3)c(-c3ccc(F)cc3)c(CC[C@@H](O)C[C@@H](O)CC(=O)O)n2C(C)C)cc1	310	0.8	0.4	52			
CC(C)n1c(CC[C@@H](O)C[C@@H](O)CC(=O)O)c(-c2ccc(F)cc2)c(-c2ccccc2)c1C(=O)NCc1ccc(C#N)cc1	650	0.2	0.7	47			
CC(C)NC(=O)c1c(-c2ccccc2)c(-c2ccc(F)cc2)c(CC[C@@H](O)C[C@@H](O)CC(=O)O)n1C(C)C	1930	15	1.6	73			
CCC(C)(C)C(=O)O[C@H]1C[C@@H](C)C=C2C=C[C@H](C)[C@H](CC[C@@H]3C[C@@H](O)CC(=O)O3)[C@H]21 [SIMVASTATIN]	150		1.3				
CC(C)c1nc(N(C)S(C)(=O)=O)nc(-c2ccc(F)cc2)c1/C=C/[C@@H](O)C[C@@H](O)CC(=O)O [ROSUVASTATIN]	250	3.1	0.27	82		-25	
CC(C)n1c(CC[C@@H](O)C[C@@H](O)CC(=O)O)c(-c2ccc(F)cc2)c(-c2ccccc2)c1C(=O)NCc1ccccn1	472	0.8	0.1	39			
Cc1csc(CNC(=O)c2c(-c3ccccc3)c(-c3ccc(F)cc3)c(CC[C@@H](O)C[C@@H](O)CC(=O)O)n2C(C)C)n1	1010	1.5	1.5	33			
Cc1cc(CNC(=O)c2c(-c3ccccc3)c(-c3ccc(F)cc3)c(CC[C@@H](O)C[C@@H](O)CC(=O)O)n2C(C)C)n[nH]1	10400	2.6	0.5				
CNC(=O)c1c(-c2ccccc2)c(-c2ccc(F)cc2)c(CC[C@@H](O)C[C@@H](O)CC(=O)[O-])n1C(C)C.[Na+]	5300	8.8	1.2	83		-12	
CC(C)n1c(CC[C@@H](O)C[C@@H](O)CC(=O)[O-])c(-c2ccc(F)cc2)c(-c2ccccc2)c1C(N)=O.[Na+]	2450	3	0.6	85		-11	
Cc1cnc(CNC(=O)c2c(-c3ccccc3)c(-c3ccc(F)cc3)c(CC[C@@H](O)C[C@@H](O)CC(=O)O)n2C(C)C)[nH]1	10400	3.4	0.5	11			
